Published values collected from several papers.
Compare with care: the assays were run in different laboratories.
Target: Casein kinase I isoform alpha-like (CSNK1A1L, Homo sapiens, UniProt Q8N752)
One construct used (Q8N752 1-337): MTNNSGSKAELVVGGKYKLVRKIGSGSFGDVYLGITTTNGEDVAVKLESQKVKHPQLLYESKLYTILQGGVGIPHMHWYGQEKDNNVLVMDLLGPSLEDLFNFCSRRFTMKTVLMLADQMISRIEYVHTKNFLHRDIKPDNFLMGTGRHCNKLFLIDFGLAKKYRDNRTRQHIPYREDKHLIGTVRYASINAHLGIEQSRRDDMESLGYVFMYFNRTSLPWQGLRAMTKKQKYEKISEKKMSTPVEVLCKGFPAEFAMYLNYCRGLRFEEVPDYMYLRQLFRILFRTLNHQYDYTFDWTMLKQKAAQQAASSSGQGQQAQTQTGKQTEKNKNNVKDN

SMILES | assay | setting | remaining binding [%]
Cc1c[nH]c2nccc(Oc3c(F)cc(Nc4cc(Cl)nc(N)n4)cc3F)c12 | cell-free assay, competition with immobilised ligand | 0.1 µM | 89
F[C@@H]1CCN(c2nccc(-c3cnn4ncccc34)n2)C1 | binding | 1 µM | 100
FC(F)(F)Oc1cccc(-c2cnc3ccc(-c4ccncc4)nn23)c1 | cell-free assay, competition with immobilised ligand | 5 µM | 90
O=C(c1ccc(Nc2ncc(Cl)c(-c3cc4ccccc4s3)n2)cc1)N1CCC(N2CCCC2)CC1 | binding, competition with immobilised ligand | 1 µM | 100
COc1ncc2cc3ccccc3nc2c1C#N | cell-free assay, competition with immobilised ligand | 5 µM | 100
c1cnn2ncc(-c3ccnc(N4CCC45COC5)n3)c2c1 | binding | 1 µM | 68
CN(C(=O)c1ccccc1)c1cc(N(C)c2ccc3c(c2)CCc2ccc(C(=O)NCCN4CCOCC4)cc2C3=O)ccc1F | cell-free assay, competition with immobilised ligand | 1 µM | 100
c1cncc(-c2cccc(Nc3nccc(NC4CCCCC4)n3)c2)c1 | binding, competition with immobilised ligand | 10 µM | 92
Nc1ncc2c(n1)-c1c([nH]c3ccc(C#CC4CC4)cc13)CCCC2 | binding, competition with immobilised ligand | 1 µM | 99
CN(c1nccc(-c2cnn3ncccc23)n1)C1CC1 | binding | 1 µM | 100
Cc1nccc(COC(=O)N2C[C@@H]3[C@@H](CNC(=O)c4ccc5[nH]nnc5c4)[C@@H]3C2)n1 | cell-free assay, competition with immobilised ligand | 1 µM | 100
O=C(NCC1CCOCC1)c1n[nH]cc1NC(=O)c1c(F)cccc1F | binding, competition with immobilised ligand | 1 µM | 85
CN(C)c1ncc(F)c(-c2cnn3ncccc23)n1 | binding | 1 µM | 100
CNC(=O)[C@@H]1CC[C@@H](n2c(-c3ccc4cnccc4c3)nc3ccc(C(=O)NCc4cccc(C(N)=O)c4)cc32)C1 | binding, competition with immobilised ligand | 1 µM | 100
CCC(=N\O)/C(C)=C/c1ccc(F)cc1 | cell-free assay, competition with immobilised ligand | 1 µM | 78
N[C@H]1CCN(c2nccc(-c3cnn4ncccc34)n2)C1 | binding | 1 µM | 100
O=C(NCCCN1CCOCC1)c1ccc(Nc2nccc(-c3cc4ccccc4s3)n2)cc1 | binding, competition with immobilised ligand | 1 µM | 91
N#Cc1ccc(Nc2ccc3[nH]c(=O)[nH]c3c2)c(Cl)c1 | cell-free assay, competition with immobilised ligand | 1 µM | 100
O=C(c1ccc(Nc2ncc(Cl)c(-c3ccc(Cl)s3)n2)cc1)N1CCC(N2CCCC2)CC1 | binding, competition with immobilised ligand | 1 µM | 100
C[C@@H]1CCN(c2nccc(-c3cnn4ncccc34)n2)C1 | binding | 1 µM | 81
CNCc1ccccc1-c1csc([C@@H](C)Nc2nc(C)nc3cc(OC)c(OC)cc23)c1 | cell-free assay, competition with immobilised ligand | 1 µM | 100
